Test results taken from ChEMBL document CHEMBL1817543, “New nitric oxide or hydrogen sulfide releasing aspirins” (J Med Chem, 2011).
The source made the active and inactive calls. The calls are words filed in the database; no cut-off is given here.

Key:
[1] = system: Aorta; assay: Vasodilatory activity at endothelium denuded Wistar rat thoracic aorta assessed as relaxation of KCl-induced contraction preincubated for 30 mins before KCl challenge in presence of 10 uM ATP-modulated K+ channel inhibitor glibenclamide; assay type: functional, tissue-based
Method in brief: (§1)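 Endothelium-denuded thoracic aorta strips from male Wistar rats (180–200 g) at 37 °C, gassed 95% O2/5% CO2, pH 7.4. Equilibrated 1.5 h, contracted with 25 mM KCl, then cumulative compound concentrations added at plateau; isometric tension recorded. EC50 ± SEM; at least five experiments. For glibenclamide runs, 10 μM added before contraction, ≥30 min before vasodilator.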

[2] = system: Aorta; assay: Vasodilatory activity at endothelium denuded Wistar rat thoracic aorta assessed as relaxation of KCL-induced contraction preincubated for 30 mins before KCL challenge; assay type: functional, tissue-based; method in brief: as §1
[3] = system: Platelet; assay: Antiaggregatory activity in plasma rich human platelets assessed as inhibition of collagen-induced platelet aggregation at 300 uM preincubated for 10 mins before collagen challenge measured 10 mins after stimulus addition; assay type: functional
Method in brief: (§2)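 Human PRP from citrated venous blood of drug-free healthy volunteers, centrifuged 210g for 20 min. Compound (vehicle 0.5% DMSO) preincubated 10 min, then collagen at submaximal 0.8–1.5 μg/mL. Light-transmission aggregometry with stirring at 1000 rpm, 37 °C, recorded 10 min. Reported as % inhibition versus control (at 300 μM) or IC50 by nonlinear regression. At least five experiments.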

[4] = species on record: Homo sapiens; assay: Chemical stability of compound in human serum assessed as maximal amount of aspirin released; assay type: ADME
Method in brief: (§3)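 DMSO stock (10 mM) added to prewarmed human serum (male AB plasma) to a final 200 μM. Incubated at 37 ± 0.5 °C; aliquots deproteinized with acetonitrile containing 0.1% TFA. Parent, aspirin and metabolites quantified by RP-HPLC, calibration 1–200 μM. Pseudo-first-order half-life; peak aspirin expressed as % of initial carbonate. At least triplicate.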

[5] = Antiaggregatory activity in plasma rich human platelets assessed as inhibition of collagen-induced platelet aggregation preincubated for 10 mins before collagen challenge measured 10 mins after stimulus addition; assay type: functional; method in brief: as §2
[6] = Half life in human serum at 200 uM by RP-HPLC analysis; assay type: ADME; method in brief: as §3
[7] = Chemical stability of the compound in phosphate buffer assessed as unchanged compound after 3 hrs at pH 7.4 by RP-HPLC analysis; assay type: physicochemical; details: read-out: Stability
Method in brief: (§4)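 A 0.5 mM DMSO solution (2 mL) was diluted to 10 mL with 0.1 M HCl (pH 1.0) or 50 mM phosphate buffer (pH 7.4). Held at 37 ± 0.5 °C and sampled over time by RP-HPLC on C18 with acetonitrile/water 0.1% TFA gradient. Percent unchanged reported at 3 h. Triplicate.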

[8] = Chemical stability of the compound in acidic medium assessed as unchanged compound after 3 hrs at pH 1 by RP-HPLC analysis; assay type: physicochemical; details: read-out: Stability; method in brief: as §4
[9] = system: Aorta; assay: Vasodilatory activity at endothelium denuded Wistar rat thoracic aorta assessed as relaxation of phenylephrine-induced contraction preincubated for 30 mins before phenylephrine challenge in presence of 1 uM soluble guanylate cyclase inhibitor H-[1,2,4]Oxadiazolo[4,3-a]quinoxalin-1-one; assay type: functional, tissue-based
Method in brief: (§5)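 Male Wistar rat (180–200 g) thoracic aorta strips at 37 °C, 95% O2/5% CO2, pH 7.4, equilibrated 1.5 h, then precontracted with 1 μM L-phenylephrine. Cumulative vasodilator concentrations added at plateau; isometric recording. EC50 ± SEM from at least five experiments. ODQ runs: 1 μM inhibitor added before contraction, preincubated ≥30 min before vasodilator.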

[10] = system: Aorta; assay: Vasodilatory activity at endothelium denuded Wistar rat thoracic aorta assessed as relaxation of phenylephrine-induced contraction; assay type: functional, tissue-based; method in brief: as §5

SMILES	EC50 [1] [µM]	EC50 [2] [µM]	Activity [3]	Activity [4] [%]	IC50 [5] [µM]	half-life at 200 µM [6] [min]	remaining at 3 h [7] [%]	remaining at 3 h [8] [%]	EC50 [9] [µM]	EC50 [10] [µM]
Oc1ccc(-c2cc(=S)ss2)cc1	17	5.9	inactive							
OCCOc1ccc(-c2cc(=S)ss2)cc1	16	8								
CC(=O)Oc1ccccc1C(=O)OCOC(=O)Oc1ccc(CCCO[N+](=O)[O-])cc1				40	68	1.6	98	98		
CC(=O)Oc1ccccc1C(=O)OCOC(=O)OCCOc1ccc(-c2cc(=S)ss2)cc1				42	16	3	96	98		
O=[N+]([O-])OCC(Cc1ccc(O)cc1)O[N+](=O)[O-] (configuration not stated)			inactive						> 100	0.13
O=[N+]([O-])OCCCc1ccc(O)cc1									> 100	1
CC(=O)Oc1ccccc1C(=O)OCOC(=O)Oc1ccc(-c2cc(=S)ss2)cc1				36	150	2.1	80	96		
CC(=O)Oc1ccccc1C(=O)O [ASPIRIN]					54	63	90	90		
CC(=O)Oc1ccccc1C(=O)OCOC(=O)Oc1ccc(CC(CO[N+](=O)[O-])O[N+](=O)[O-])cc1 (configuration not stated)				34	103	2.2	95	98		
CC(=O)Oc1ccccc1C(=O)OCOC(=O)OCC(CO[N+](=O)[O-])O[N+](=O)[O-] (configuration not stated)				25	93	< 1	85	98		
O=[N+]([O-])OCCCO [ABRUCOMSTAT]			inactive						> 100	4
CC(=O)Oc1ccccc1C(=O)OCOC(=O)OCCCO[N+](=O)[O-]				9	194	< 1	98	98		
